Key:
[1] = Cytotoxicity against human MT4 cells after 3 days by EGFP based replication assay; type: cell-based
Summary of the method: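 Uninfected MT4-CMV-EGFP cells, which express EGFP constitutively, were exposed to serial 4-fold compound dilutions at 37 °C for 3 days. EGFP was read by argon laser-scanning microscopy. CC50 was obtained by linear interpolation of EGFP signal against log concentration.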

[2] = tested on: Human immunodeficiency virus 1; assay: Antiviral activity against HIV1 LAI with RT K103N mutation in MT4 cells by EGFP based replication assay; type: functional, organism-based; conditions: Human immunodeficiency virus 1, LAI
Summary of the method: (§1)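 MT4-LTR-EGFP indicator cells (EGFP under HIV-1 LTR, induced via Tat) mixed with HIV-1 LAI or LAI-derived RT mutant and serial 4-fold compound dilutions; incubated 37 °C for 3 days. EGFP expression read by argon laser-scanning microscopy. EC50 = concentration inhibiting 50% of virus-induced EGFP signal, by linear interpolation of signal versus log concentration.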

[3] = tested on: Human immunodeficiency virus 1; assay: Antiviral activity against HIV1 LAI with RT F227C and V106A mutation in MT4 cells by EGFP based replication assay; type: functional, organism-based; conditions: Human immunodeficiency virus 1, LAI; summary of the method: as §1
[4] = tested on: Human immunodeficiency virus 1; assay: Antiviral activity against HIV1 LAI with RT Y188L mutation in MT4 cells by EGFP based replication assay; type: functional, organism-based; conditions: Human immunodeficiency virus 1, LAI; summary of the method: as §1
[5] = tested on: Human immunodeficiency virus 1; assay: Antiviral activity against HIV1 LAI with RT L100I and K103N mutation in MT4 cells by EGFP based replication assay; type: functional, organism-based; conditions: Human immunodeficiency virus 1, LAI; summary of the method: as §1
[6] = tested on: Human immunodeficiency virus 1; assay: Antiviral activity against wild type HIV1 LAI infected in MT4 cells by EGFP based replication assay; type: functional, organism-based; conditions: Human immunodeficiency virus 1, LAI
Summary of the method: (§2)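 MT4-LTR-EGFP indicator cells (EGFP under HIV-1 LTR, induced via Tat) mixed with HIV-1 LAI or LAI-derived RT mutant and serial 4-fold compound dilutions; incubated 37 °C for 3 days. EGFP expression read by argon laser-scanning microscopy.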

[7] = tested on: Human immunodeficiency virus 1; assay: Antiviral activity against HIV1 LAI with RT L100I mutation in MT4 cells by EGFP based replication assay; type: functional, organism-based; conditions: Human immunodeficiency virus 1, LAI; summary of the method: as §2
[8] = tested on: Human immunodeficiency virus 1; assay: Antiviral activity against HIV1 LAI with RT F227C mutation in MT4 cells by EGFP based replication assay; type: functional, organism-based; conditions: Human immunodeficiency virus 1, LAI; summary of the method: as §1
[9] = tested on: Human immunodeficiency virus 1; assay: Antiviral activity against HIV1 LAI with RT K103N and Y181C mutation in MT4 cells by EGFP based replication assay; type: functional, organism-based; conditions: Human immunodeficiency virus 1, LAI; summary of the method: as §1
[10] = tested on: Human immunodeficiency virus 1; assay: Antiviral activity against HIV1 LAI with RT Y181C mutation in MT4 cells by EGFP based replication assay; type: functional, organism-based; conditions: Human immunodeficiency virus 1, LAI; summary of the method: as §1
[11] = Selectivity index, ratio of CC50 for human MT4 cells to EC50 for HIV1 LAI; type: functional
[12] = Half life in Wistar rat at 10 mg/kg, po after 6 hrs; type: ADME, organism-based; set-up: dose 10 mg/kg, route oral; conditions: in vivo
[13] = Metabolic stability in dog liver microsomes after 15 mins; type: ADME, Canis lupus familiaris, Microsome; conditions: read-out: Stability
Summary of the method: (§3)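 Liver microsomes were the 100,000×g pellet of S9 from tissue homogenized in 0.1 M phosphate, pH 7.4. Incubations contained 1 mg/mL protein in 0.1 M phosphate pH 7.4 with an NADPH-generating system, plus a heat-inactivated control. After 5 min preincubation at 37 °C, NADP started the reaction, which ran 15 min and was stopped with DMSO or acetonitrile. Duplicates, LC-MS; fraction remaining relative to T=0.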

[14] = AUC in Wistar rat at 10 mg/kg, po; type: ADME, organism-based; set-up: dose 10 mg/kg, route oral; conditions: plasma
[15] = Metabolic stability in human liver microsomes after 15 mins; type: ADME, Microsome; conditions: read-out: Stability; summary of the method: as §3
[16] = Half life in Beagle dog at 10 mg/kg, po after 23 hrs; type: ADME, organism-based, Canis lupus familiaris; set-up: dose 10 mg/kg, route oral; conditions: in vivo
[17] = Metabolic stability in rat liver microsomes after 15 mins; type: ADME, Microsome; conditions: read-out: Stability; summary of the method: as §3
[18] = Cmax in Wistar rat at 10 mg/kg, po; type: ADME, organism-based; set-up: dose 10 mg/kg, route oral; conditions: in vivo
[19] = Cmax in Beagle dog at 10 mg/kg, po; type: ADME, organism-based, Canis lupus familiaris; set-up: dose 10 mg/kg, route oral; conditions: in vivo
[20] = AUC in Beagle dog at 10 mg/kg, po; type: ADME, organism-based, Canis lupus familiaris; set-up: dose 10 mg/kg, route oral; conditions: plasma

CCc1cc(/C=C/C#N)cc(C)c1Nc1ccnc(Nc2ccc(C#N)cc2)n1
CC50 at 72 h [1]: 2550 nM | EC50 [2]: 0.5 nM | EC50 [3]: 0.9 nM | EC50 [4]: 2.6 nM | EC50 [5]: 8.2 nM | EC50 [6]: 3 nM | EC50 [7]: 0.9 nM | EC50 [8]: 1.1 nM | EC50 [9]: 5.3 nM | EC50 [10]: 4 nM | Ratio CC50/EC50 [11]: 841

N#C/C=C/c1ccc(Nc2ccnc(Nc3ccc(C#N)cc3)n2)cc1
CC50 at 72 h [1]: > 25000 nM | EC50 [2]: 57.7 nM | EC50 [3]: 76.1 nM | EC50 [4]: 303 nM | EC50 [5]: 6440 nM | EC50 [6]: 33.9 nM | EC50 [7]: 585 nM | EC50 [8]: 98.4 nM | EC50 [9]: 3950 nM | EC50 [10]: 1520 nM | Ratio CC50/EC50 [11]: >737

Cc1cc(/C=C/C#N)ccc1N(C)c1ccnc(Nc2ccc(C#N)cc2)n1
CC50 at 72 h [1]: 11600 nM | EC50 [2]: 0.7 nM | EC50 [3]: 1.5 nM | EC50 [4]: 16.8 nM | EC50 [5]: 104 nM | EC50 [6]: 1 nM | EC50 [7]: 2.5 nM | EC50 [8]: 1 nM | EC50 [9]: 160 nM | EC50 [10]: 12 nM | Ratio CC50/EC50 [11]: 11351

Cc1cc(/C=C/C#N)cc(C)c1Oc1ccnc(Nc2ccc(C#N)cc2)n1
CC50 at 72 h [1]: > 25000 nM | EC50 [2]: 0.2 nM | EC50 [3]: 0.6 nM | EC50 [4]: 1.6 nM | EC50 [5]: 3.7 nM | EC50 [6]: 0.9 nM | EC50 [7]: 0.6 nM | EC50 [8]: 0.7 nM | EC50 [9]: 4.3 nM | EC50 [10]: 3.2 nM | Ratio CC50/EC50 [11]: 28302

Cc1cc(/C=C/C#N)cc(C(C)C)c1Nc1ccnc(Nc2ccc(C#N)cc2)n1
CC50 at 72 h [1]: 11800 nM | EC50 [2]: 1.3 nM | EC50 [3]: 3.2 nM | EC50 [4]: 3.8 nM | EC50 [5]: 38.3 nM | EC50 [6]: 4 nM | EC50 [7]: 3.1 nM | EC50 [8]: 3.9 nM | EC50 [9]: 10.6 nM | EC50 [10]: 11.1 nM | Ratio CC50/EC50 [11]: 2947

Cc1ccnc2c1NC(=O)c1cccnc1N2C1CC1 [NEVIRAPINE]
CC50 at 72 h [1]: 31600 nM | EC50 [2]: 1980 nM | EC50 [3]: 2700 nM | EC50 [4]: 5910 nM | EC50 [5]: 3530 nM | EC50 [6]: 33.3 nM | EC50 [8]: 827 nM | EC50 [9]: 14500 nM | EC50 [10]: 7080 nM

COc1cc(/C=C/C#N)cc(Cl)c1Nc1ccnc(Nc2ccc(C#N)cc2)n1
CC50 at 72 h [1]: 398 nM | half-life [12]: 3.83 h | remaining at 0.25 h [13]: 58% | AUC [14]: 0.41 µg·h/mL | EC50 [2]: 0.3 nM | EC50 [3]: 0.3 nM | remaining at 0.25 h [15]: 26% | EC50 [4]: 2.5 nM | EC50 [5]: 15.8 nM | half-life [16]: 14.5 h | EC50 [6]: 0.1 nM | EC50 [7]: 0.2 nM | EC50 [8]: 0.8 nM | remaining at 0.25 h [17]: 53% | Cmax [18]: 0.199 µg/mL | EC50 [9]: 2 nM | EC50 [10]: 1 nM | Cmax [19]: 2.18 µg/mL | Ratio CC50/EC50 [11]: 3981 | AUC [20]: 44.5 µg·h/mL

O=C1Nc2ccc(Cl)cc2C(C#CC2CC2)(C(F)(F)F)O1 (single isomer, unassigned) [EFAVIRENZ]
CC50 at 72 h [1]: 32300 nM | EC50 [2]: 46.4 nM | EC50 [3]: 4.1 nM | EC50 [4]: 55 nM | EC50 [5]: 1460 nM | EC50 [7]: 31 nM | EC50 [8]: 46.9 nM | EC50 [9]: 55 nM | EC50 [10]: 3.9 nM

Cc1cc(/C=C\C#N)cc(C)c1Sc1ccnc(Nc2ccc(C#N)cc2)n1
CC50 at 72 h [1]: > 25000 nM | EC50 [2]: 0.7 nM | EC50 [3]: 1.1 nM | EC50 [4]: 2.8 nM | EC50 [5]: 79.2 nM | EC50 [6]: 3.7 nM | EC50 [7]: 2.6 nM | EC50 [8]: 1.4 nM | EC50 [9]: 18.6 nM | EC50 [10]: 5.8 nM | Ratio CC50/EC50 [11]: >6821

COc1cc(/C=C/C#N)cc(C)c1Nc1ccnc(Nc2ccc(C#N)cc2)n1
CC50 at 72 h [1]: 633 nM | EC50 [2]: < 0.1 nM | EC50 [3]: 0.3 nM | EC50 [4]: 0.9 nM | EC50 [5]: 21.1 nM | EC50 [6]: 0.7 nM | EC50 [7]: 0.5 nM | EC50 [8]: 0.3 nM | EC50 [9]: 4.3 nM | EC50 [10]: 1.9 nM | Ratio CC50/EC50 [11]: 846

Cc1cc(/C=C/C#N)cc(Cl)c1Nc1ccnc(Nc2ccc(C#N)cc2)n1
CC50 at 72 h [1]: 2610 nM | half-life [12]: 3.54 h | remaining at 0.25 h [13]: 60% | AUC [14]: 0.91 µg·h/mL | EC50 [2]: 0.1 nM | EC50 [3]: 0.5 nM | remaining at 0.25 h [15]: 39% | EC50 [4]: 2.3 nM | EC50 [5]: 6.6 nM | half-life [16]: 14.5 h | EC50 [6]: 0.8 nM | EC50 [7]: 0.4 nM | EC50 [8]: 0.5 nM | remaining at 0.25 h [17]: 72% | Cmax [18]: 0.182 µg/mL | EC50 [9]: 4.1 nM | EC50 [10]: 2.3 nM | Cmax [19]: 1.04 µg/mL | Ratio CC50/EC50 [11]: 3316 | AUC [20]: 17.6 µg·h/mL

Cc1cc(/C=C/C#N)cc(C)c1Nc1ccnc(Nc2ccc(C#N)cc2)n1 [RILPIVIRINE]
CC50 at 72 h [1]: 2000 nM | half-life [12]: 6 h | remaining at 0.25 h [13]: 65% | AUC [14]: 9.65 µg·h/mL | EC50 [2]: 0.1 nM | EC50 [3]: 0.5 nM | remaining at 0.25 h [15]: 26% | EC50 [4]: 1.2 nM | EC50 [5]: 7.5 nM | half-life [16]: 23 h | EC50 [7]: 0.5 nM | EC50 [8]: 0.5 nM | remaining at 0.25 h [17]: 73% | Cmax [18]: 1.94 µg/mL | EC50 [9]: 3.2 nM | EC50 [10]: […] | Cmax [19]: 1.05 µg/mL | AUC [20]: 23.8 µg·h/mL

Cc1cc(/C=C/C#N)ccc1Nc1ccnc(Nc2ccc(C#N)cc2)n1
CC50 at 72 h [1]: > 25000 nM | EC50 [2]: 0.6 nM | EC50 [3]: 1.2 nM | EC50 [4]: 43.6 nM | EC50 [5]: 479 nM | EC50 [6]: 0.9 nM | EC50 [7]: 9.2 nM | EC50 [8]: 1.2 nM | EC50 [9]: 89.6 nM | EC50 [10]: 13.4 nM | Ratio CC50/EC50 [11]: >29372

CC(C)Nc1cccnc1N1CCN(C(=O)c2cc3cc(NS(C)(=O)=O)ccc3[nH]2)CC1 [DELAVIRDINE]
CC50 at 72 h [1]: 67200 nM | EC50 [2]: 10200 nM | EC50 [3]: 721 nM | EC50 [4]: 1020 nM | EC50 [5]: 20600 nM | EC50 [6]: 122 nM | EC50 [7]: 9530 nM | EC50 [8]: 4560 nM | EC50 [9]: 38400 nM | EC50 [10]: 9040 nM | Ratio CC50/EC50 [11]: >550

— ChEMBL document CHEMBL1146363, “Synthesis of novel diarylpyrimidine analogues of TMC278 and their antiviral activity against HIV-1 wild-type and mutant strains” (Eur J Med Chem, 2007)
